Measured values from ChEMBL document CHEMBL4665728, “Synthesis and evaluation of 1,2,4-oxadiazole derivatives as potential anti-inflammatory agents by inhibiting NF-κB signaling pathway in LPS-stimulated RAW 264.7 cells” (Bioorg Med Chem Lett, 2020).
Active and inactive are the calls of the source. The calls are words filed in the database; no cut-off is given here.

Tests used:
[1] = Cytotoxicity against mouse RAW 264.7 assessed as cell viability at 20 uM incubated for 24 hrs by MTT assay (reference value: 100%); type: cell-based, RAW264.7; settings: RAW 264.7 cells, read-out: Activity
How it was run: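 MTT viability of RAW264.7 cells at 20 µM, expressed as percent of DMSO vehicle control (100%); above 75% viability counted as non-toxic; doxorubicin used as control drug.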

RAW264.7 [2] = test: Antiinflammatory activity against mouse RAW264.7 cells assessed as inhibition of LPS-stimulated NO production at 20 uM relative to control; type: functional; design: scale not given: the % may be the effect or the level left
How it was run: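 NO production by RAW264.7 cells stimulated with LPS; inhibitory ratio expressed relative to the LPS-treated group.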

RAW264.7 [3] = test: Antiinflammatory activity against mouse RAW264.7 cells assessed as inhibition of TNFalpha-stimulated NF-kappaB activation by luciferase assay; type: functional, cell-based
RAW264.7 [4] = test: Antiinflammatory activity against mouse RAW264.7 cells assessed as inhibition of LPS-stimulated nuclear translocation of p65 at 20 uM preincubated for 1 hr followed by LPS addition and measured after 24 hrs by fluorescence microscopic method; type: functional, cell-based
How it was run: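 RAW264.7 cells pretreated 1 h, then stimulated with LPS (1 µg/mL) or vehicle for 24 h; p65 immunostained and localisation viewed in overlaid fluorescence images; three individual experiments.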

RAW264.7 [5] = test: Antiinflammatory activity against mouse RAW264.7 cells assessed as reduction in LPS-induced IL6 mRNA expression at 3 to 6 uM incubated for 24 hrs by qRT-PCR analysis; type: functional, cell-based; settings: dose microM 3-6, time 24.0 hrs
How it was run: (§1)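 Cells co-treated with compound at several concentrations plus LPS (1 µg/mL) for 24 h; IL-6, IL-1β and TNFα mRNA by qRT-PCR, expressed as ratio to reference gene; mean ± SD, n = 3.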

RAW264.7 [6] = test: Antiinflammatory activity against mouse RAW264.7 cells assessed as degradation in LPS-induced IkappaBalpha phosphorylation at 3 to 6 uM incubated for 45 mins by Western blot analysis; type: functional, cell-based; settings: dose microM 3-6, time 45.0 min
How it was run: (§2)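 RAW264.7 cells treated with a range of concentrations for 45 min; phospho-p65, p65, IκBα and β-actin detected by Western blot; three independent experiments.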

RAW264.7 [7] = test: Antiinflammatory activity against mouse RAW264.7 cells assessed as reduction in LPS-induced p65 phosphorylation at 3 to 6 uM incubated for 45 mins by Western blot analysis; type: functional, cell-based; settings: dose microM 3-6, time 45.0 min; how it was run: as §2
RAW264.7 [8] = test: Antiinflammatory activity against mouse RAW264.7 cells assessed as reduction in LPS-induced TNFalpha mRNA expression at 3 to 6 uM incubated for 24 hrs by qRT-PCR analysis; type: functional, cell-based; settings: dose microM 3-6, time 24.0 hrs; how it was run: as §1
RAW264.7 [9] = test: Antiinflammatory activity against mouse RAW264.7 cells assessed as inhibition of LPS-stimulated iNOS protein expression at 3 to 6 uM preincubated followed by LPS addition by Western blot analysis; type: functional, cell-based; settings: dose microM 3-6
How it was run: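 iNOS protein in LPS-stimulated RAW264.7 cells detected by Western blotting; mean ± SD, n = 3.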

RAW264.7 [10] = test: Antiinflammatory activity against mouse RAW264.7 cells assessed as reduction in LPS-induced IkappaBalpha phosphorylation at 3 to 6 uM incubated for 45 mins by Western blot analysis; type: functional, cell-based; settings: dose microM 3-6, time 45.0 min; how it was run: as §2
RAW264.7 [11] = test: Antiinflammatory activity against mouse RAW264.7 cells assessed as inhibition of LPS-stimulated NO production; type: functional, cell-based
How it was run: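 IC50 for inhibition of NO release by LPS-stimulated RAW264.7 macrophages; IC50 taken as the mean of three independent experiments.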

RAW264.7 [12] = test: Antiinflammatory activity against mouse RAW264.7 cells assessed as reduction in LPS-induced IL1beta mRNA expression at 3 to 6 uM incubated for 24 hrs by qRT-PCR analysis; type: functional, cell-based; settings: dose microM 3-6, time 24.0 hrs; how it was run: as §1
RAW264.7 [13] = test: Cytotoxicity against mouse RAW 264.7 assessed as reduction in cell viability up to 100 uM incubated for 24 hrs by MTT assay; type: cell-based; settings: raw264.7, 24 h
How it was run: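 MTT viability of RAW264.7 cells across 0 to 100 µM, compared with vehicle control.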

Q: For `c1ccc(-c2nc(-c3ccc4ccccc4c3)no2)cc1`, which viability at 24 h, 20 µM [1] is on record?
A: Its viability at 24 h, 20 µM is 86.2%.

Q: And the Activity (RAW264.7 [2])?
A: The Activity was 63.58%.

Q: For `Fc1cccc(-c2nc(-c3ccc4[nH]ccc4c3)no2)c1`, which viability at 24 h, 20 µM [1] is on record?
A: Its viability at 24 h, 20 µM is 17.2%.

Q: Which viability at 24 h, 20 µM [1] does the source give for `CSc1ccc(-c2nc(-c3ccc4[nH]ccc4c3)no2)cc1` here?
A: The viability at 24 h, 20 µM was 22.8%.

Q: What does the source list for `c1coc(-c2nc(-c3ccc4[nH]ccc4c3)no2)c1`?
A: IC50 (RAW264.7 [3]): 1.35 µM; Activity (RAW264.7 [4]): Active; Activity (RAW264.7 [5]): Dose-dependent effect; Activity (RAW264.7 [6]): Dose-dependent effect; Activity (RAW264.7 [7]): Active; Activity (RAW264.7 [8]): Dose-dependent effect; Activity (RAW264.7 [9]): Active; viability at 24 h, 20 µM [1]: 99%; Activity (RAW264.7 [2]): 86.6%; Activity (RAW264.7 [10]): Dose-dependent effect; IC50 (RAW264.7 [11]): 12.8 µM; Activity (RAW264.7 [12]): Dose-dependent effect; Activity (RAW264.7 [13]): Non-Toxic

Q: For `c1ccc(-c2noc(-c3ccccc3)n2)cc1`, which viability at 24 h, 20 µM [1] is on record?
A: Its viability at 24 h, 20 µM is 42.1%.

Q: For `c1ccc(Cc2noc(-c3ccccc3)n2)cc1`, which viability at 24 h, 20 µM [1] is on record?
A: The viability at 24 h, 20 µM was 89.6%.

Q: What about the Activity (RAW264.7 [2]) of the same compound?
A: The Activity was 39.33%.

Q: For `c1ccc(-c2nc(-c3ccc4[nH]ccc4c3)no2)cc1`, which viability at 24 h, 20 µM [1] is on record?
A: The viability at 24 h, 20 µM was 79.4%.

Q: And the Activity (RAW264.7 [2])?
A: Its Activity is 46.76%.

Q: Which results are given for `c1ccc(-c2nc(-c3cccc4[nH]ccc34)no2)cc1`?
A: IC50 (RAW264.7 [3]): 13.8 µM; viability at 24 h, 20 µM [1]: 64.3%; Activity (RAW264.7 [2]): 45.71%; IC50 (RAW264.7 [11]): 27 µM

Q: With `CC(C)C[C@H](NC(=O)[C@H](Cc1ccccc1)NC(=O)c1cnccn1)B(O)O` [BORTEZOMIB] as the compound, how does the IC50 (RAW264.7 [3]) read?
A: Its IC50 is 0.03 µM.

Q: With `COc1cccc(-c2nc(-c3ccc4[nH]ccc4c3)no2)c1` as the compound, how does the viability at 24 h, 20 µM [1] read?
A: The viability at 24 h, 20 µM was 88.1%.

Q: And the Activity (RAW264.7 [2])?
A: The Activity was 53.94%.

Q: With `c1ccc(-c2nc(-c3ccncc3)no2)cc1` as the compound, how does the viability at 24 h, 20 µM [1] read?
A: Its viability at 24 h, 20 µM is 89%.

Q: What about the Activity (RAW264.7 [2]) of the same compound?
A: Its Activity is 43.13%.

Q: With `c1ccc(-c2nc(Cc3cccc4ccccc34)no2)cc1` as the compound, how does the viability at 24 h, 20 µM [1] read?
A: The viability at 24 h, 20 µM was 92.8%.

Q: And the Activity (RAW264.7 [2])?
A: The Activity was 41.64%.

Q: Which viability at 24 h, 20 µM [1] does the source give for `Cc1ccc(-c2nc(-c3ccc4[nH]ccc4c3)no2)cc1` here?
A: Its viability at 24 h, 20 µM is 51.2%.

Q: Which IC50 (RAW264.7 [11]) does the source give for `C[C@@H]1C[C@H]2[C@@H]3CCC4=CC(=O)C=C[C@]4(C)[C@@]3(F)[C@@H](O)C[C@]2(C)[C@@]1(O)C(=O)CO` [DEXAMETHASONE] here?
A: Its IC50 is 4.16 µM.

Q: For `COc1ccc(-c2nc(-c3ccc4[nH]ccc4c3)no2)cc1`, which viability at 24 h, 20 µM [1] is on record?
A: Its viability at 24 h, 20 µM is 41.3%.

Q: With `Fc1ccc(-c2nc(-c3ccc4[nH]ccc4c3)no2)cc1` as the compound, how does the viability at 24 h, 20 µM [1] read?
A: Its viability at 24 h, 20 µM is 16.8%.

Q: What does the source list for `c1ccc(-c2nc(Cc3cccs3)no2)cc1`?
A: viability at 24 h, 20 µM [1]: 85.2%; Activity (RAW264.7 [2]): 48.24%

Q: With `c1ccc(-c2nc(-c3cnccn3)no2)cc1` as the compound, how does the viability at 24 h, 20 µM [1] read?
A: Its viability at 24 h, 20 µM is 46.2%.

Q: Which results are given for `Cc1ccccc1-c1nc(-c2ccc3[nH]ccc3c2)no1`?
A: viability at 24 h, 20 µM [1]: 85.3%; Activity (RAW264.7 [2]): 47.22%

Q: For `C1=CCC(c2nc(-c3ccc4[nH]ccc4c3)no2)C1`, which viability at 24 h, 20 µM [1] is on record?
A: Its viability at 24 h, 20 µM is 24.3%.

Q: With `C(=C\c1noc(-c2ccccc2)n1)/c1ccccc1` as the compound, how does the viability at 24 h, 20 µM [1] read?
A: Its viability at 24 h, 20 µM is 28.2%.

Q: What does the source list for `c1ccc(-c2nc(C3CCCC3)no2)cc1`?
A: viability at 24 h, 20 µM [1]: 85.4%; Activity (RAW264.7 [2]): 34.28%

Q: With `c1cc2cc(-c3noc(C4CCC4)n3)ccc2[nH]1` as the compound, how does the viability at 24 h, 20 µM [1] read?
A: Its viability at 24 h, 20 µM is 85.4%.

Q: And the Activity (RAW264.7 [2])?
A: Its Activity is 57.58%.

Q: With `c1cc2cc(-c3noc(C4CCOCC4)n3)ccc2[nH]1` as the compound, how does the viability at 24 h, 20 µM [1] read?
A: The viability at 24 h, 20 µM was 95.7%.

Q: What about the Activity (RAW264.7 [2]) of the same compound?
A: The Activity was 2.75%.

Q: For `C#Cc1ccc(-c2nc(-c3ccc4[nH]ccc4c3)no2)cc1`, which viability at 24 h, 20 µM [1] is on record?
A: The viability at 24 h, 20 µM was 23.6%.

Q: Which viability at 24 h, 20 µM [1] does the source give for `c1ccc(-c2nc(-c3cccc4ccccc34)no2)cc1` here?
A: The viability at 24 h, 20 µM was 90.4%.

Q: What about the Activity (RAW264.7 [2]) of the same compound?
A: Its Activity is 59.89%.

Q: For `c1cc2cc(-c3noc(C4CCCCC4)n3)ccc2[nH]1`, which viability at 24 h, 20 µM [1] is on record?
A: The viability at 24 h, 20 µM was 68.8%.

Q: Which viability at 24 h, 20 µM [1] does the source give for `Oc1ccc(-c2nc(-c3ccc4[nH]ccc4c3)no2)cc1` here?
A: Its viability at 24 h, 20 µM is 36.5%.

Q: For `c1ccc(-c2nc(-c3c[nH]c4ccccc34)no2)cc1`, which viability at 24 h, 20 µM [1] is on record?
A: Its viability at 24 h, 20 µM is 11.6%.

Q: Which viability at 24 h, 20 µM [1] does the source give for `COc1ccccc1-c1nc(-c2ccc3[nH]ccc3c2)no1` here?
A: The viability at 24 h, 20 µM was 45%.

Q: Which viability at 24 h, 20 µM [1] does the source give for `Fc1ccccc1-c1nc(-c2ccc3[nH]ccc3c2)no1` here?
A: The viability at 24 h, 20 µM was 26.4%.

Q: Which viability at 24 h, 20 µM [1] does the source give for `c1ccc(-c2nc(-c3ccc4cc[nH]c4c3)no2)cc1` here?
A: Its viability at 24 h, 20 µM is 31%.
